{"source": "paper PMC6923798", "about": "(Bioorganic chemistry, 2018)", "key": {"[1]": {"tested_on": "SR", "assay": "NCI in vitro five dose anticancer assay", "format": "cell-based, human", "settings": "48 h"}, "[2]": {"tested_on": "CCRF-CEM", "assay": "NCI in vitro five dose anticancer assay", "format": "cell-based, human", "settings": "48 h"}, "[3]": {"tested_on": "HT29", "assay": "NCI in vitro five dose anticancer assay", "format": "cell-based, human"}, "[4]": {"molecular_target": "c-Src (Homo sapiens, UniProt P12931)", "sequence (P12931 whole entry)": "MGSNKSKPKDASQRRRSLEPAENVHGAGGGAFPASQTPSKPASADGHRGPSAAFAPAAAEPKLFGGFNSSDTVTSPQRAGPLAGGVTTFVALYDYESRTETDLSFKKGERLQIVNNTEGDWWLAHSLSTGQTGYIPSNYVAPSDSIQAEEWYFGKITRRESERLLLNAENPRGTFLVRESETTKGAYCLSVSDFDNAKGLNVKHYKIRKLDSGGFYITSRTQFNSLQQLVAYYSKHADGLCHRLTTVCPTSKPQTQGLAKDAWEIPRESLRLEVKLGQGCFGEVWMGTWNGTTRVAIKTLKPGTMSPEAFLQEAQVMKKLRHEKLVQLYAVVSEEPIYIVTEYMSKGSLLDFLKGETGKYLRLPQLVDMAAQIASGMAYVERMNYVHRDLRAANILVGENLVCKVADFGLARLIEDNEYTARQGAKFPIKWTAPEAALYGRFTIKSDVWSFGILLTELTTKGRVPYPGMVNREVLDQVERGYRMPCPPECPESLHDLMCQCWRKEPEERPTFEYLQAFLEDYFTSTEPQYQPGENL", "assay": "Src kinase assay", "format": "biochemical"}, "[5]": {"tested_on": "RPMI-8226 cell line", "assay": "NCI in vitro one dose anticancer assay", "format": "cell-based", "settings": "Homo sapiens, RPMI-8226, 48 h, read-out: % growth inhibition", "method_in_brief": "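NCI protocol. Test compound added once at 10−5 M to ~60 human tumour lines from nine subpanels. Incubated 48 h at 37 °C, 5% CO2, 95% air, 100% relative humidity. Endpoint by sulforhodamine B protein staining with spectrophotometric absorbance. Growth of treated cells reported as percent of untreated cells.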"}, "[6]": {"tested_on": "SN12C", "assay": "NCI in vitro five dose anticancer assay", "format": "cell-based, human", "settings": "48 h"}, "[7]": {"tested_on": "HS 578T", "assay": "NCI in vitro five dose anticancer assay", "format": "cell-based, human", "settings": "48 h"}, "[8]": {"tested_on": "786–0", "assay": "NCI in vitro five dose anticancer assay", "format": "cell-based, human"}, "[9]": {"tested_on": "SW-620", "assay": "NCI in vitro five dose anticancer assay", "format": "cell-based, human"}}}
{"smiles": "COc1ccc(C=CC(=O)c2ccc(NC(=O)CSc3nnc(-c4cc(OC)c(OC)c(OC)c4)o3)cc2)cc1", "note": "[Compound 8v, N-(4-(3-(4-Methoxyphenyl)acryloyl)phenyl)-2-((5-(3,4,5-trimethoxy-phenyl)-1,3,4-oxadiazol-2-yl)thio)acetamide]", "values": [{"measurement": "GI50", "setting": "[1]; Homo sapiens", "value": 1860, "unit": "nM"}, {"measurement": "TGI", "setting": "[1]; Leukemia, five dose, SRB", "value": 4010, "unit": "nM"}, {"measurement": "GI50", "setting": "[2]; Homo sapiens", "value": 1840, "unit": "nM"}, {"measurement": "TGI", "setting": "[2]; Leukemia, five dose, SRB", "value": 4560, "unit": "nM"}, {"measurement": "TGI", "setting": "[3]; HT29, Colon Cancer, five dose, 48 h, SRB", "value": 3620, "unit": "nM"}, {"measurement": "GI50", "setting": "[3]; Homo sapiens, HT-29, 48 h", "value": 1830, "unit": "nM"}, {"measurement": "IC50", "setting": "[4]", "value": "960 ± 200", "unit": "nM"}, {"measurement": "inhibition at 10 µM", "setting": "[5]", "value": "31.3 to 144", "unit": "%"}, {"measurement": "GI50", "setting": "[6]; Homo sapiens", "value": 1830, "unit": "nM"}, {"measurement": "TGI", "setting": "[6]; Renal Cancer, five dose, SRB", "value": 3570, "unit": "nM"}, {"measurement": "TGI", "setting": "[7]; HS 578T, Breast cancer, five dose, SRB", "value": 7760, "unit": "nM"}, {"measurement": "GI50", "setting": "[7]; Homo sapiens, Hs-578T", "value": 2650, "unit": "nM"}, {"measurement": "TGI", "setting": "[8]; 786–0, Renal Cancer, five dose, 48 h, SRB", "value": 3360, "unit": "nM"}, {"measurement": "GI50", "setting": "[8]; Homo sapiens, 786-0, 48 h", "value": 1700, "unit": "nM"}, {"measurement": "GI50", "setting": "[9]; Homo sapiens, SW-620, 48 h", "value": 1860, "unit": "nM"}, {"measurement": "TGI", "setting": "[9]; SW-620, Colon Cancer, five dose, 48 h, SRB", "value": 3600, "unit": "nM"}]}
